Results taken from ChEMBL document CHEMBL3352791, “Thioaryl naphthylmethanone oxime ether analogs as novel anticancer agents” (J Med Chem, 2014).

Assays:
[1] = Antiproliferative activity against human DLD1 cells after 24 hrs by MTT assay; assay type: functional, cell-based; conditions: DLD-1, 24 h
Procedure, shortened: (§1)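 MTT viability: cells seeded at 1×10^4 per well in DMEM with 10% FBS, left to adhere overnight, then serum-starved 4 h. Compounds were given at a range of doses, with 0.1% DMSO vehicle as control. EC50 was taken from dose-response curves spanning 100nM-50µM. Data are mean ± SEM from at least three independent experiments.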

SW-620 = test: Antiproliferative activity against human SW620 cells after 24 hrs by MTT assay; assay type: functional, cell-based; conditions: SW-620, 24 h; procedure, shortened: as §1
[2] = Safety index, ratio of IC50 for human MCF10A cells to EC50 for human COLO205 cells; assay type: toxicity, cell-based, COLO 205; conditions: MCF10A cells versus COLO205 cells, read-out: Ratio IC50/EC50
Procedure, shortened: (§2)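 Safety index is the IC50 in the normal cells divided by the EC50 in the cancer cells. Both values come from MTT assays: cells in DMEM with 10% FBS, serum-starved 4 h, then exposed to compound across a 100nM-50µM dose range with 0.1% DMSO as vehicle control.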

[3] = Safety index, ratio of IC50 for human MCF10A cells to EC50 for human SW620 cells; assay type: toxicity, cell-based, SW-620; conditions: MCF10A cells versus SW620 cells, read-out: Ratio IC50/EC50; procedure, shortened: as §2
[4] = Antiproliferative activity against human HCT116 cells after 24 hrs by MTT assay; assay type: functional, cell-based; conditions: HCT-116, 24 h; procedure, shortened: as §1
[5] = Antiproliferative activity against human COLO205 cells after 24 hrs by MTT assay; assay type: functional, cell-based; conditions: COLO 205, 24 h; procedure, shortened: as §1
[6] = Safety index, ratio of IC50 for human MCF10A cells to EC50 for human DLD1 cells; assay type: toxicity, cell-based, MCF-10A; conditions: MCF10A cells versus DLD1 cells, read-out: Ratio IC50/EC50; procedure, shortened: as §2
[7] = Safety index, ratio of IC50 for human MCF10A cells to EC50 for human HCT116 cells; assay type: toxicity, cell-based, MCF-10A; conditions: MCF10A cells versus HCT116 cells, read-out: Ratio IC50/EC50; procedure, shortened: as §2
HEK293 = test: Antiproliferative activity against HEK293 cells after 24 hrs by MTT assay; assay type: functional, cell-based; conditions: Homo sapiens, HEK293, 24 h; procedure, shortened: as §1
MDA-MB-231 [8] = test: Antiproliferative activity against human ER-positive MDA-MB-231 cells after 24 hrs by MTT assay; assay type: functional, cell-based
[9] = Antiproliferative activity against human prostate, androgen receptor positive DU145 cells after 24 hrs by MTT assay; assay type: functional, cell-based, DU-145
MCF7 [10] = test: Antiproliferative activity against human ER-negative MCF7 cells after 24 hrs by MTT assay; assay type: functional, cell-based
Ishikawa = test: Antiproliferative activity against human ER-positive Ishikawa cells after 24 hrs by MTT assay; assay type: functional, cell-based
HeLa = test: Antiproliferative activity against human HeLa cells after 24 hrs by MTT assay; assay type: functional, cell-based
MCF7 [11] = test: Antiproliferative activity against human ER-negative MCF7 cells after 72 hrs by MTT assay; assay type: functional, cell-based; conditions: MCF7, 72 h
MDA-MB-231 [12] = test: Antiproliferative activity against human ER-positive MDA-MB-231 cells after 72 hrs by MTT assay; assay type: functional, cell-based; conditions: MDA-MB-231, 72 h
in vitro = conditions: human, MCF10A cells versus
[13] = Cytotoxicity against human MCF10A cells after 72 hrs by MTT assay; assay type: ADME, cell-based; conditions: MCF-10A
[14] = Safety index, ratio of IC50 for human MCF10A cells to EC50 for human ER-positive MDA-MB-231 cells; conditions: MCF10A cells versus

Structure (SMILES) | EC50 (MDA-MB-231 [8]; Homo sapiens, MDA-MB-231, 24 h) | EC50 ([9]; Homo sapiens, DU-145, 24 h) | EC50 (MCF7 [10]; Homo sapiens, MCF7, 24 h) | EC50 (Ishikawa; Homo sapiens, Ishikawa, 24 h) | EC50 (HeLa; Homo sapiens, HeLa, 24 h) | other results
O=c1[nH]cc(F)c(=O)[nH]1 [FLUOROURACIL] | – | – | – | – | – | EC50 [1]: 16.3 µM; EC50 (SW-620): > 50 µM; selectivity ratio [2]: 1.2; selectivity ratio [3]: 0.97; EC50 [4]: > 50 µM; EC50 [5]: 38.1 µM; selectivity ratio [6]: 2.98; selectivity ratio [7]: 0.97; IC50 (HEK293): 48.7 µM
CCCCN(C)CCCO/N=C(\c1ccc(SC)cc1)c1cccc2ccccc12 | > 50 µM | > 50 µM | > 50 µM | > 50 µM | 8 µM | –
CCN(CC)CCO/N=C(\c1ccc(SC)cc1)c1cccc2ccccc12 [listing 1 of 4 here] | – | – | – | – | – | EC50 (MDA-MB-231 [8]; mda-mb-231): > 50 µM; EC50 ([9]; du-145): > 50 µM; EC50 (MCF7 [10]; mcf7): > 50 µM; EC50 (Ishikawa; ishikawa): > 50 µM; EC50 (HeLa; hela): > 50 µM
CSc1ccc(/C(=N\OCCN(C(C)C)C(C)C)c2cccc3ccccc23)cc1 | > 50 µM | > 50 µM | > 50 µM | > 50 µM | > 50 µM | –
COc1ccc(/C(=N\OC(C)CN(C)C)c2cccc3ccccc23)cc1 (configuration not stated) | > 50 µM | > 50 µM | > 50 µM | > 50 µM | > 50 µM | –
CSc1ccc(/C(=N\OCCN(C)C)c2cccc3ccccc23)cc1 | 12.8 µM | 15 µM | 14 µM | 9 µM | 14 µM | –
CSc1ccc(/C(=N\OCCCN2CCC(C)CC2)c2cccc3ccccc23)cc1 | 20 µM | 10 µM | 6.5 µM | > 50 µM | > 50 µM | –
CSc1ccc(/C(=N\OCCCCNCCc2ccccc2)c2cccc3ccccc23)cc1 | 20 µM | > 50 µM | 18 µM | > 50 µM | > 50 µM | –
COc1ccc(/C(=N\OCCN2CCCC2)c2cccc3ccccc23)cc1 | > 50 µM | > 50 µM | 25 µM | > 50 µM | 20 µM | –
CSc1ccc(/C(=N\OCCN2CCOCC2)c2cccc3ccccc23)cc1 | > 50 µM | > 50 µM | > 50 µM | > 50 µM | > 50 µM | –
CCN(CC)CCO/N=C(\c1ccc(SC)cc1)c1cccc2ccccc12 [listing 2 of 4 here] | – | – | – | – | – | EC50 (MDA-MB-231 [8]; mda-mb-231): 14.8 µM; EC50 ([9]; du-145): 20 µM; EC50 (MCF7 [10]; mcf7): 18.5 µM; EC50 (Ishikawa; ishikawa): 20 µM
CSc1ccc(/C(=N\OCCCN2CCCCC2)c2cccc3ccccc23)cc1 | 20 µM | 15 µM | 5 µM | 12 µM | 6.5 µM | EC50 (MCF7 [11]): 5 µM; EC50 (MDA-MB-231 [12]): 20 µM; selectivity ratio (in vitro): 2; IC50 [13]: 10 µM; selectivity ratio [14]: 0.5
CCN(CC)CCO/N=C(\c1ccc(OC)cc1)c1cccc2ccccc12 | > 50 µM | > 50 µM | 20 µM | > 50 µM | > 50 µM | –
O=C(c1ccc(OCCN2CCCCC2)cc1)c1c(-c2ccc(O)cc2)sc2cc(O)ccc12 [RALOXIFENE] | 30 µM | > 50 µM | 23 µM | 20 µM | – | –
CSc1ccc(/C(=N\O)c2cccc3ccccc23)cc1 | 20 µM | > 50 µM | 18 µM | > 50 µM | 18 µM | –
COc1ccc(/C(=N\OCCN(C(C)C)C(C)C)c2cccc3ccccc23)cc1 | > 50 µM | > 50 µM | 23 µM | > 50 µM | > 50 µM | –
CCCCC(CC)CNCCCO/N=C(\c1ccc(OC)cc1)c1cccc2ccccc12 (configuration not stated) | > 50 µM | > 50 µM | > 50 µM | > 50 µM | > 50 µM | –
CCN(CC)CCO/N=C(\c1ccc(SC)cc1)c1cccc2ccccc12 [listing 3 of 4 here] | – | – | – | – | – | EC50 (MDA-MB-231 [8]; mda-mb-231): 8.8 µM; EC50 ([9]; du-145): 25 µM; EC50 (MCF7 [10]; mcf7): 13.5 µM; EC50 (Ishikawa; ishikawa): 25 µM; EC50 (HeLa; hela): 20 µM

Structure (SMILES) | EC50 (MDA-MB-231 [8]; Homo sapiens, MDA-MB-231, 24 h) | EC50 ([9]; Homo sapiens, DU-145, 24 h) | EC50 (MCF7 [10]; Homo sapiens, MCF7, 24 h) | EC50 (Ishikawa; Homo sapiens, Ishikawa, 24 h) | EC50 (HeLa; Homo sapiens, HeLa, 24 h) | other results
CSc1ccc(/C(=N\OCCN2CCCC2)c2cccc3ccccc23)cc1 | 5.01 µM | 9.5 µM | 6.6 µM | 6 µM | 6.6 µM | EC50 (MCF7 [11]): 5 µM; EC50 (MDA-MB-231 [12]): 3.8 µM; selectivity ratio (in vitro): 1.1; IC50 [13]: 5.5 µM; selectivity ratio [14]: 1.4
COc1ccc(/C(=N\OCCN2CCCCCC2)c2cccc3ccccc23)cc1 | 30 µM | 35 µM | 25 µM | > 50 µM | 20.5 µM | –
CCN(CC)CCO/N=C(\c1ccc(SC)cc1)c1cccc2ccccc12 [listing 4 of 4 here] | – | – | – | – | – | EC50 (MDA-MB-231 [8]; mda-mb-231): 11.2 µM; EC50 ([9]; du-145): 18.5 µM; EC50 (MCF7 [10]; mcf7): 14.8 µM; EC50 (Ishikawa; ishikawa): 15 µM
CSc1ccc(/C(=N\OCCCCN2CCCC2)c2cccc3ccccc23)cc1 | > 50 µM | > 50 µM | > 50 µM | > 50 µM | > 50 µM | –
CSc1ccc(/C(=N\OCCN2CCCCC2)c2cccc3ccccc23)cc1 | 8.8 µM | 10 µM | 13.5 µM | 10 µM | 13.5 µM | –
CSc1ccc(/C(=N\OCCCCN2CCCCC2)c2cccc3ccccc23)cc1 | 18 µM | 7.5 µM | 8 µM | 18 µM | 18 µM | EC50 (MCF7 [11]): 8 µM; EC50 (MDA-MB-231 [12]): 18 µM; selectivity ratio (in vitro): 1.2; IC50 [13]: 10 µM; selectivity ratio [14]: 0.5
COc1ccc(/C(=N\OCCN(C)C)c2cccc3ccccc23)cc1 | > 50 µM | > 50 µM | 15 µM | > 50 µM | 23 µM | –
CSc1ccc(/C(=N\OCCCN2CCOCC2)c2cccc3ccccc23)cc1 | > 50 µM | > 50 µM | > 50 µM | > 50 µM | > 50 µM | –
COc1ccc(/C(=N\OCCCN(C)C)c2cccc3ccccc23)cc1 | > 50 µM | > 50 µM | 20.5 µM | > 50 µM | > 50 µM | –
CSc1ccc(/C(=N\OCCN2CCCCCC2)c2cccc3ccccc23)cc1 | > 50 µM | > 50 µM | > 50 µM | > 50 µM | > 50 µM | –
CSc1ccc(/C(=N\OC(C)CN(C)C)c2cccc3ccccc23)cc1 (configuration not stated) | > 50 µM | > 50 µM | > 50 µM | > 50 µM | > 50 µM | –
CCN(CC)C(=O)CO/N=C(\c1ccc(SC)cc1)c1cccc2ccccc12 | 30 µM | > 50 µM | 28 µM | > 50 µM | 25 µM | –
CC/C(=C(\c1ccc(O)cc1)c1ccc(OCCN(C)C)cc1)c1ccccc1 [AFIMOXIFENE] | 8 µM | 10 µM | 8.8 µM | 11.5 µM | – | EC50 (MDA-MB-231 [12]): 7.8 µM; selectivity ratio [14]: 1.28
CCN(CCCCO/N=C(\c1ccc(SC)cc1)c1cccc2ccccc12)Cc1ccccc1 | > 50 µM | > 50 µM | > 50 µM | > 50 µM | 10 µM | –
COc1ccc(/C(=N\OCCN2CCOCC2)c2cccc3ccccc23)cc1 | 25 µM | > 50 µM | 20 µM | > 50 µM | > 50 µM | –
CSc1ccc(/C(=N\OCCCN(C)C)c2cccc3ccccc23)cc1 | 7.2 µM | 9.5 µM | 8 µM | 7 µM | 8 µM | EC50 (MCF7 [11]): 1 µM; EC50 (MDA-MB-231 [12]): 5.6 µM; selectivity ratio (in vitro): 30; IC50 [13]: 30 µM; selectivity ratio [14]: 5.3
CCOC(=O)CO/N=C(\c1ccc(SC)cc1)c1cccc2ccccc12 | 35 µM | > 50 µM | 30 µM | > 50 µM | 18 µM | –
COc1ccc(/C(=N\OCCN2CCCCC2)c2cccc3ccccc23)cc1 | > 50 µM | > 50 µM | 18 µM | > 50 µM | 15 µM | –
